Measured values from ChEMBL document CHEMBL1145857, “Toward tissue-selective pancreatic B-cells KATP channel openers belonging to 3-alkylamino-7-halo-4H-1,2,4-benzothiadiazine 1,1-dioxides” (J Med Chem, 2003).

How the values were obtained:
[1] = species on record: Rattus norvegicus; test: Concentration required to inhibit insulin release in rat; type: functional
[2] = species on record: Rattus norvegicus; test: Estimated selectivity ratio of ED50 and IC50 in rat was calculated; type: functional
[3] = species on record: Rattus norvegicus; test: Percent inhibition of residual insulin release from rat pancreatic islets in the presence of 16.7 mM glucose at 10 uM concentration; type: functional
Summary of the method: (§1)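 Islets isolated by collagenase from fed Wistar rats (180–220 g); groups of 10 islets preincubated 30 min at 37 °C in bicarbonate salt medium with 2.8 mM glucose and 0.5% dialyzed albumin under O2/CO2 95:5, then incubated 90 min at 37 °C with 16.7 mM glucose plus drug. Insulin measured by radioimmunoassay against rat insulin standard; residual release as % of drug-free 16.7 mM glucose control; IC50 estimated.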

[4] = species on record: Rattus norvegicus; test: Effective dose required for relaxation of the 30 mM KCl-induced contraction of rat aortic rings; type: functional; conditions: Aorta, read-out: ED50 (the source's name)
Summary of the method: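 Endothelium-denuded transverse aortic rings (3–4 mm) from fed Wistar rats (180–220 g); isometric tension by force transducer. After 60 min equilibration, contracted with 30 mM KCl; once stable, drug added cumulatively to maximal relaxation or 0.3 mM. Relaxation as % of KCl contraction; ED50 (50% inhibition of KCl plateau) from dose–response curves; mean ± SEM (n).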

[5] = species on record: Rattus norvegicus; test: Percent inhibition of residual insulin release from rat pancreatic islets in the presence of 16.7 mM glucose at 1 uM concentration; type: functional; summary of the method: as §1
[6] = species on record: Rattus norvegicus; test: Percent inhibition of residual insulin release from rat pancreatic islets in the presence of 16.7 mM glucose at 50 uM concentration; type: functional; summary of the method: as §1
[7] = pKa value determined at 20 °C
[8] = species on record: Rattus norvegicus; test: Percent inhibition of residual insulin release from rat pancreatic islets in the presence of 16.7mM glucose at 0.1 uM concentration; type: functional
Summary of the method: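 Islets isolated by collagenase from fed Wistar rats (180–220 g). Groups of 10 islets preincubated 30 min at 37 °C in bicarbonate salt medium with 2.8 mM glucose, 0.5% dialyzed albumin, gassed O2/CO2 95:5. Then incubated 90 min at 37 °C with 16.7 mM glucose plus drug. Insulin measured by radioimmunoassay against rat insulin; expressed as % of drug-free 16.7 mM glucose control; mean ± SEM (n).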

Structure (SMILES) | IC50 [1] | Selectivity [2] | RIS [3] | EC50 [4] | RIS [5] | RIS [6] | pKa [7] | RIS [8]
CCC(C)(C)NC1=NS(=O)(=O)c2cc(Cl)ccc2N1 | > 10 µM | <0.029 | 83.2% | 0.29 µM | – | – | – | –
C=CCNC1=Nc2ccc(F)cc2S(=O)(=O)N1 | 2.7 µM | >111 | 12.8% | > 300 µM | 84.1% | 4.1% | – | –
CNC1=NS(=O)(=O)c2cc(Br)ccc2N1 | 1.8 µM | 17 | 7.3% | 31 µM | 69.9% | 6.4% | – | –
CC(C)C(C)NC1=NS(=O)(=O)c2cc(F)ccc2N1 (stereo not drawn) | 2.8 µM | 9 | 10.6% | 26.4 µM | 87.7% | 7.9% | – | –
O=S1(=O)NC(NC2CCC2)=Nc2ccc(I)cc21 | < 10 µM | >2.2 | 30.6% | 22.2 µM | – | – | – | –
CCC(CC)NC1=NS(=O)(=O)c2cc(Cl)ccc2N1 | 4.5 µM | 21 | 31.7% | 93.6 µM | 93.7% | 8.1% | – | –
O=S1(=O)NC(NC2CCC2)=Nc2ccc(F)cc21 | 1.3 µM | 55 | 7.8% | 71.8 µM | 58.2% | 5.9% | – | –
CC(C)NC1=NS(=O)(=O)c2cc(F)ccc2N1 | 0.8 µM | 54 | 3.7% | – | – | 3.3% | 9.63 | –
O=S1(=O)NC(NCC2CC2)=Nc2ccc(Cl)cc21 | > 10 µM | <4 | 65.9% | 41.2 µM | – | 15.2% | – | –
C=CCNC1=Nc2ccc(Cl)cc2S(=O)(=O)N1 | 3.1 µM | 9 | 17.3% | 28.9 µM | 87.9% | 7.8% | – | –
CCC(C)NC1=NS(=O)(=O)c2cc(F)ccc2N1 (stereo not drawn) | 1.6 µM | 25 | 6.9% | 39.2 µM | 64.6% | 5.9% | – | –
O=S1(=O)NC(NC2CC2)=Nc2ccc(Br)cc21 | 3.1 µM | 29 | 21.1% | 89.4 µM | 85.1% | 4.6% | – | –
CCCNC1=NS(=O)(=O)c2cc(Br)ccc2N1 | < 10 µM | >0.6 | 34.7% | 5.9 µM | – | 7.1% | – | –
CC(C)C(C)NC1=NS(=O)(=O)c2cc(I)ccc2N1 (stereo not drawn) | > 50 µM | <0.02 | 86.2% | 0.94 µM | 91.9% | 51.7% | – | –
CCNC1=NS(=O)(=O)c2cc(Cl)ccc2N1 | < 1 µM | >40 | 10.7% | 39.9 µM | 29.2% | 2.1% | – | –
CC1=Nc2ccc(Cl)cc2S(=O)(=O)N1 [DIAZOXIDE] | – | – | – | 22.4 µM | – | 26.7% | – | –
CC(C)C(C)NC1=NS(=O)(=O)c2cc(Br)ccc2N1 (stereo not drawn) | > 10 µM | < 0.26 | 98.4% | 2.6 µM | 97.2% | 21.4% | – | –
CCCNC1=NS(=O)(=O)c2cc(F)ccc2N1 | 2 µM | 83 | 15.1% | 166 µM | 69.2% | 7.7% | – | –
CCC(CC)NC1=NS(=O)(=O)c2cc(I)ccc2N1 | > 10 µM | <7.9 | 67% | 79.1 µM | – | 17% | – | –
CC(C)(C)NC1=NS(=O)(=O)c2cc(Cl)ccc2N1 | > 10 µM | <0.14 | 64.4% | 1.4 µM | – | – | – | –

Structure (SMILES) | IC50 [1] | Selectivity [2] | RIS [3] | EC50 [4] | RIS [5] | RIS [6] | pKa [7] | RIS [8]
CCNC1=NS(=O)(=O)c2cc(Br)ccc2N1 | < 1 µM | >6 | 6.5% | 6.2 µM | 38.1% | 4.6% | – | –
CC(C)NC1=NS(=O)(=O)c2cc(Cl)ccc2N1 | – | 52 | 4.9% | 36.3 µM | – | 5.7% | 9.51 | –
CCCNC1=NS(=O)(=O)c2cc(Cl)ccc2N1 | – | 21 | 14.2% | 55.5 µM | 83.4% | 3.6% | – | –
CCC(C)NC1=NS(=O)(=O)c2cc(Cl)ccc2N1 (stereo not drawn) | 3.1 µM | 5 | 19.9% | 15.5 µM | 85.4% | 5.5% | – | –
CC(N/C(=N\C#N)Nc1ccncc1)C(C)(C)C (stereo not drawn) [PINACIDIL ANHYDROUS] | > 100 µM | – | – | 0.35 µM | 97.7% | 88.8% | – | –
O=S1(=O)NC(NCC2CC2)=Nc2ccc(F)cc21 | < 10 µM | >15 | 39.8% | 146 µM | – | 6.4% | – | –
CCNC1=NS(=O)(=O)c2cc(F)ccc2N1 | 1 µM | >300 | 8.6% | > 300 µM | 50.8% | 6.3% | – | –
CNC1=NS(=O)(=O)c2cc(F)ccc2N1 | 2.2 µM | >136 | 7.7% | > 300 µM | 76.1% | 5.7% | – | –
CC(C)NC1=NS(=O)(=O)c2cc(I)ccc2N1 | 2.1 µM | 3.7 | 9.6% | 7.7 µM | 74.8% | 5.6% | 9.28 | 99.2%
O=S1(=O)N=C(NC2CC2)Nc2ccc(Cl)cc21 | 3.4 µM | 56 | 26.6% | 190 µM | 84% | 5.8% | – | –
CNC1=NS(=O)(=O)c2cc(Cl)ccc2N1 | 1.1 µM | 129 | 4.4% | 142 µM | 55.1% | 2.4% | – | –
O=S1(=O)NC(NC2CCCC2)=Nc2ccc(F)cc21 | 1.8 µM | 32 | 6.6% | 58 µM | 68.8% | 5.4% | – | –
O=S1(=O)NC(NC2CCC2)=Nc2ccc(Br)cc21 | 1.1 µM | 20 | 9.6% | 21.7 µM | 54.8% | 6.1% | – | –
CCC(C)NC1=NS(=O)(=O)c2cc(I)ccc2N1 (stereo not drawn) | > 10 µM | <0.13 | 64.8% | 1.3 µM | 84.2% | 22.5% | – | –
CC(C)C(C)NC1=NS(=O)(=O)c2cc(Cl)ccc2N1 (stereo not drawn) | > 10 µM | <0.12 | 62.7% | 1.2 µM | 88.1% | 11% | – | –
C=CCNC1=Nc2ccc(Br)cc2S(=O)(=O)N1 | 2.8 µM | 1.1 | 23.7% | 3 µM | 77.2% | 4.8% | – | –
O=S1(=O)N=C(NC2CCC2)Nc2ccc(Cl)cc21 | 1.3 µM | 27 | 6.4% | 34.9 µM | 60.2% | 8.1% | – | –
O=S1(=O)NC(NC2CC2)=Nc2ccc(F)cc21 | 5.1 µM | >58 | 32.5% | > 300 µM | 104.5% | 7.5% | – | –
CC(C)NC1=NS(=O)(=O)c2cc(Br)ccc2N1 | 0.5 µM | 9.6 | 8.1% | – | – | 6.7% | 9.41 | 91%
CCC(C)NC1=NS(=O)(=O)c2cc(Br)ccc2N1 (stereo not drawn) | 4 µM | 1.4 | 26.8% | 5.6 µM | 92.5% | 4% | – | –
